# B1: tRNA (parent)
# chain: GUUCCGUUGGCGUAAUGGUAACGCGUCUCCCUCCUAAGGAGAAGACUGCGGGUUCGAGUCCCGUACGGAACG
# Variants of: B1
# Experiment: yeast fitness, log relative to wild type (ln ratio); higher = fitter; tRNA-Arg(CCU), competitive growth, 37 C, 1 M NaCl
# Method in brief: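 For each genotype, fitness is defined as the natural log of its generation number over the wild type's. The tRNA-Arg(CCU) variant library was on a HIS3 centromeric plasmid in BY4742 with the chromosomal gene removed, and pools were first grown 4 generations in SC-HIS at 30 °C and then ~6.5 generations (~26.5 h) in SC-HIS 1M NaCl at 37 °C. Generations were calculated from OD-scaled log2 output/input frequency, weighted by inverse variance across replicates, using counts from 125 bp paired-end Illumina sequencing.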
row,Variant,yeast fitness (ln)
1,G6A A43C C46U A70U C71U,-0.151
2,G1A G6A C27U A69G A70G,-0.342
3,G1A U2C C27U C66U A69G A70U C71U,-0.54
4,G1A G6U C27U A43C C66U A70U,-0.381
5,U2C C46U C66A A70U C71U,-0.0668
6,G1A U2C G6U C27U,-0.0816
7,U2C C27U C46U A69G,-0.319
8,G6U C27U A43C C46U C66A A69G A70U,-0.462
9,G1A G6A C46U A69G A70U C71U,-0.256
10,G1A U2C C27U A43C A69G A70G,-0.275
11,G6U A43C A70G C71U,-0.249
12,U2G C46U C66U A70U C71U,-0.28
13,G1A U2G G6A A43C C46U A69G A70G C71U,-0.303
14,G1A G6A C66U A69G A70G C71U,-0.145
15,G6U C27U C46U C66A,-0.00348
16,G6U C27U A43C C66A A69G C71U,-0.333
17,G1A U2G A43C C46U A69G A70G,-0.141
18,G1A G6U A43C C46U A69G A70U C71U,-0.434
19,U2C C27U C66U C71U,-0.177
20,G1A G6U C27U A69G C71U,-0.371
21,A43C C66A A70U,-0.0764

row,Variant,yeast fitness (ln)
1,U2G C46U C66U C71U,-0.115
2,U2G G6A A69G,-0.135
3,G1A G6U C27U A43C A69G A70U,-0.481
4,U2C G6A C46U C66U A69G C71U,-0.183
5,G1A A43C C66U A70U,-0.21
6,C27U A43C C46U C66U A70G C71U,-0.206
7,G1A G6U A43C C71U,-0.101
8,U2G A43C C66A A69G A70U C71U,-0.28
9,U2C G6U A43C C66U,-0.161
10,G1A U2C C27U A43C C46U C66U A70G C71U,-0.4
11,U2C G6A A70G,-0.0119
12,G6A A43C C66A A70U C71U,-0.395
13,G1A C46U A70U,-0.0349
14,G1A U2G C27U A43C C46U,-0.038
15,U2C G6U C27U C46U C66U A69G A70G,-0.3
16,U2G G6A C46U A69G A70G C71U,-0.154
17,U2C G6U C27U A69G C71U,-0.22
18,U2C G6A C27U A43C C66A A70G C71U,-0.0895
19,G1A U2C G6U C27U A43C A69G A70U C71U,-0.282
20,G1A U2C G6A C27U A43C C46U A70G C71U,-0.149
21,G1A G6U C27U A43C C46U C66U A69G A70G,-0.353

row,Variant,yeast fitness (ln)
1,G6U C27U C46U A69G C71U,-0.314
2,G6U C27U A43C C66A C71U,-0.425
3,G6A C27U C66U A69G A70U,-0.214
4,G1A U2C A43C C46U A69G A70U C71U,-0.384
5,G1A G6U C46U C66A A69G A70U C71U,-0.341
6,G1A U2G G6U A43C C66U A69G C71U,-0.437
7,U2G G6A C27U C66U,-0.0928
8,U2G G6A C27U C66A,-0.186
9,G6A A43C A70G C71U,-0.283
10,G1A U2C A43C C66U A70G C71U,-0.272
11,G6U C27U A43C C46U A70G C71U,-0.337
12,G1A C27U C46U C66U A69G A70G,-0.251
13,A43C A70G,-0.022
14,G1A C66U A69G A70U,-0.174
15,G1A U2C C27U C66U A69G A70G,-0.313
16,G1A C66U A69G A70U C71U,-0.364
17,G6U A43C A69G A70G C71U,-0.327
18,U2C C27U A43C C46U C66U A70U,-0.115
19,G1A G6A C46U C66U A69G,-0.423
20,U2G C27U A43C C46U C66U A69G A70U,-0.221
21,U2C G6A C46U C66U C71U,-0.164

row,Variant,yeast fitness (ln)
1,G1A G6U C46U C66U,-0.0919
2,G1A U2G A43C C46U C66A C71U,-0.138
3,G1A U2G C27U C66U A69G C71U,-0.395
4,U2C G6A C66U,0.00772
5,G1A G6U A70U C71U,-0.213
6,G1A U2G G6U C27U C66U A69G C71U,-0.425
7,G1A U2G G6A C66U A69G A70G,-0.282
8,U2G C27U C66A,-0.0584
9,G1A U2C A43C C66U A70U,-0.169
10,U2G C27U C46U C66U A69G A70G,-0.187
11,C46U A70U C71U,-0.129
12,G1A U2C G6A A43C C66U A70U,-0.083
13,G6U C46U C66U A69G C71U,-0.594
14,G6A C27U C66U A69G C71U,-0.594
15,G1A U2G G6U A43C C66A A70G,-0.251
16,G1A A43C C46U C66U A69G A70U,-0.259
17,G1A U2C G6U A43C C46U,0.0223
18,U2G G6A C27U C46U C66U A69G A70G,-0.199
19,G6U C27U A43C C66A A69G A70G,-0.453
20,U2G G6A A43C C46U C66A A69G A70G C71U,-0.212
21,G1A U2G C27U A70U C71U,-0.0262
